In ChEMBL document CHEMBL1132495, “Alpha(2) adrenoceptor agonists as potential analgesic agents. 1. (Imidazolylmethyl)oxazoles and -thiazoles” (J Med Chem, 1999) one finds ED50 and Ki data, which are given here for 35 compounds.

Molecules are shown by their SMILES. Bounds are passed on as bounds.

Experiment [1] is filed under the species Mus musculus. The experiment is described as follows: Mouse Acetylcholine-induced Abdominal Irritant Test activity (MAIT). It is filed as functional. To be noted: Abdomen. A digest of the protocol:
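Male CD-1 mice, 18-24 g, fed ad libitum until testing. Compound or vehicle given orally by gavage; at set intervals afterwards, acetylcholine bromide 5.5 mg/kg i.p. Mice observed in bell jars for a single abdominal response; % antinociception per dose taken from responder counts. ED50 with 95% confidence limits by Litchfield-Wilcoxon probit analysis, including a chi-square test for linearity.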

Experiment [2] has as its target T1, Adrenergic receptor alpha-2 (Rattus norvegicus, UniProt P22086+P19328+P22909).
T1 sequence (P22086 whole entry): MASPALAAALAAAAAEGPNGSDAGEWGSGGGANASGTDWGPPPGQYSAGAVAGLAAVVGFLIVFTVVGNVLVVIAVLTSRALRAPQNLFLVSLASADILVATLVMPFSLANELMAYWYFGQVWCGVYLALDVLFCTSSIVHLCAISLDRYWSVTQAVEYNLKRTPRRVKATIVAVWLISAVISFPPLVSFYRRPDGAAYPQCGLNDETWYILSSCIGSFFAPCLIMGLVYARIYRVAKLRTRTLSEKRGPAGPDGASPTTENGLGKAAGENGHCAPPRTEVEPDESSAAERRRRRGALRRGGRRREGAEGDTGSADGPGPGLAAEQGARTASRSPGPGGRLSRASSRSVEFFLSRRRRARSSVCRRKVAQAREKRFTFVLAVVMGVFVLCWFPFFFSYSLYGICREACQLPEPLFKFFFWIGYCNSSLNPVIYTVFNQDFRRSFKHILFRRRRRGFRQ
T1 sequence (P19328 whole entry): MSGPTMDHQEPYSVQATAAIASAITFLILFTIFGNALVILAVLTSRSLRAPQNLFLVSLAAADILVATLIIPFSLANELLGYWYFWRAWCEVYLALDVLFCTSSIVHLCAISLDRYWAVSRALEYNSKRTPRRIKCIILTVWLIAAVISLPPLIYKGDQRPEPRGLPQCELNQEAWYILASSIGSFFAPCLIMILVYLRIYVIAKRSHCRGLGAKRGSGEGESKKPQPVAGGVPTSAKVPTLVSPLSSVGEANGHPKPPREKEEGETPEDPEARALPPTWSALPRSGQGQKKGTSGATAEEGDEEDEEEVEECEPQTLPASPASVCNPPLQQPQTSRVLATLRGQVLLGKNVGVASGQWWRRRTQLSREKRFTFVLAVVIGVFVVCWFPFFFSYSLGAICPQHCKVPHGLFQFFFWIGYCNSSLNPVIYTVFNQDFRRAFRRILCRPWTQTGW
T1 sequence (P22909 whole entry): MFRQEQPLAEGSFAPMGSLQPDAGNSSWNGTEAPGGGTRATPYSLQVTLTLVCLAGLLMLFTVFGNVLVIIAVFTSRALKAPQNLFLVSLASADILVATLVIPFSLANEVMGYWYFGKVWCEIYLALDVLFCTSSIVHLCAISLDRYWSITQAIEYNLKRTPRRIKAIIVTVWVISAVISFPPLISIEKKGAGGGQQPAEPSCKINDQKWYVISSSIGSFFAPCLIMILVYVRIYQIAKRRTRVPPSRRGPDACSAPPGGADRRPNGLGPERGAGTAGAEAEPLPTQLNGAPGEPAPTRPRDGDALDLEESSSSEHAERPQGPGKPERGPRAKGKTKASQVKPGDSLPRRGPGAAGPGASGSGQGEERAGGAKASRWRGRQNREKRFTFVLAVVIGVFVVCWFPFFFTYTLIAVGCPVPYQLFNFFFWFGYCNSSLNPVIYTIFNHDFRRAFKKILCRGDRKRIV
Kind of experiment: In vitro binding affinity against alpha-2 adrenergic receptor in rat. The procedure, abridged:
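Rat cortex synaptic membranes (male Wistar rats, 150-250 g; homogenized in HEPES-sucrose, spun at 1000g then 42000g, pellet washed in 3 mM K phosphate pH 7.5 with 30 min 25 °C preincubation). Displacement of [3H]p-aminoclonidine (0.1 nM), 20 min at 25 °C; filtration, scintillation counting. 8-10 concentrations in triplicate; Ki from single-site fit, nonspecific binding as fitted parameter.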

The species named for experiment [3] is Mus musculus. The experiment is described as follows: Mouse Acetylcholine-induced Abdominal Irritant Test activity(MAIT) of the compound. The conditions noted are these: Abdomen.

In the experiment filed under Mus musculus [1], `CCc1nc(Cc2c[nH]cn2)sc1C` displayed an ED50 above 30 mg/kg. In experiment [2], this compound came in with a Ki of 18 nM.

`CCc1sc(C)nc1Cc1c[nH]cn1` gave an ED50 in the experiment filed under Mus musculus [1] of 2.3 mg/kg. For the same compound, the Ki in experiment [2] is given as 10 nM.

Consider `CCc1nc(CC)c(Cc2c[nH]cn2)s1`, for which the ED50 in the experiment listed under Mus musculus [1] was above 30 mg/kg. Besides, in experiment [2], the Ki turned out to be 23 nM.

`CCc1nc(C(C)c2c[nH]cn2)c(CC)s1` (centres undefined): the ED50 in the experiment listed under Mus musculus [1] is 16 mg/kg. Further, the Ki in experiment [2] worked out at 407 nM.

Turning to `CC(C)c1nc(Cc2c[nH]cn2)c(C(C)C)o1`, in the experiment listed under Mus musculus [1], the 50% effect level (ED50) was put at a dose of 6.9 mg/kg. The compound also returned a Ki in experiment [2] of 714 nM.

As for `CCc1nc(Cc2c[nH]cn2)c(C)s1`, the ED50 in the experiment listed under Mus musculus [1] is above 30 mg/kg. This compound returned a Ki in experiment [2] of 57 nM.

For `CCc1nc(Cc2c[nH]cn2)c(CC)o1`, in the experiment filed under Mus musculus [1], it took a dose of 2.8 mg/kg to reach the 50% effect level (ED50). The compound further came in with a Ki in experiment [2] of 58 nM.

`CCc1nc(Cc2cn[nH]n2)c(CC)s1` had an ED50 in the experiment listed under Mus musculus [1] above 30 mg/kg. This compound gave a Ki in experiment [2] above 1000 nM.

In turn, `CCc1nc(CC)c(C(C)c2c[nH]cn2)s1` (centres undefined) registered an ED50 in the experiment filed under Mus musculus [1] above 30 mg/kg. In experiment [2], this compound showed a Ki of 97 nM.

For the compound `CCc1nc(Cc2ncc[nH]2)c(CC)s1`, the ED50 in the experiment filed under Mus musculus [1] is above 30 mg/kg. Also, the Ki in experiment [2] is reported as above 1000 nM.

Compound `CCc1nc(Cc2nc[nH]n2)c(CC)s1` came in with an ED50 in the experiment filed under Mus musculus [1] above 30 mg/kg. Further, the inhibition constant Ki in experiment [2] is above 1000 nM.

`CCc1sc(Cc2c[nH]cn2)nc1C` returned an ED50 in the experiment filed under Mus musculus [1] of 2.8 mg/kg. Moreover, the Ki in experiment [2] is 18 nM.

Compound `CCc1csc(Cc2c[nH]cn2)n1` gave an ED50 in the experiment listed under Mus musculus [1] above 30 mg/kg. The Ki in experiment [2] worked out at 36 nM.

For `CCc1nc(Cc2c[nH]cn2)sc1CC`, the ED50 in the experiment listed under Mus musculus [1] was above 30 mg/kg. In experiment [2], this compound had a Ki of 86 nM.

The compound `Cc1nc(Cc2c[nH]cn2)c(C)o1` yielded an ED50 in the experiment listed under Mus musculus [1] above 30 mg/kg. In experiment [2], this compound had a Ki above 1000 nM.

As to `Cc1nc(C)c(C(c2ccccc2)c2c[nH]cn2)s1` (centres undefined), in the experiment listed under Mus musculus [1], the ED50 is above 30 mg/kg. Further, the Ki in experiment [2] stood at 269 nM.

Compound `Cc1nc(Cc2c[nH]cn2)c(C)s1` had an ED50 in the experiment listed under Mus musculus [1] above 30 mg/kg. This compound had a Ki in experiment [2] of 38 nM.

`CCc1nc(Cc2c[nH]cn2)c(C(C)C)s1`: the ED50 in the experiment listed under Mus musculus [1] came out at 25.3 mg/kg. Also, the Ki in experiment [2] is 235 nM.

With `c1nc(Cc2nc3c(s2)CCC3)c[nH]1`, the ED50 in the experiment listed under Mus musculus [1] is above 30 mg/kg. This compound also had a Ki in experiment [2] of 28 nM.

As for `CCc1cnc(Cc2c[nH]cn2)s1`, the ED50 in the experiment listed under Mus musculus [1] was above 30 mg/kg. The compound also returned a Ki in experiment [2] of 381 nM.

Take `c1ccc2sc(Cc3c[nH]cn3)nc2c1`: the ED50 in the experiment listed under Mus musculus [1] is above 30 mg/kg. In experiment [2], this compound came in with a Ki of 18 nM.

For the compound `c1nc(Cc2nc3c(s2)CCCC3)c[nH]1`, in the experiment filed under Mus musculus [1], the ED50 was above 30 mg/kg. In experiment [2], this compound had a Ki of 110 nM.

In the experiment filed under Mus musculus [1], `CCc1sc(C(C)C)nc1Cc1c[nH]cn1` registered an ED50 of 7.5 mg/kg. This compound returned a Ki in experiment [2] of 28 nM.

In turn, `CCCCc1nc(Cc2c[nH]cn2)c(CCCC)s1` came in with an ED50 in the experiment filed under Mus musculus [1] above 30 mg/kg. The Ki in experiment [2] was found to be 35 nM.

Regarding `CCc1sc(C(F)(F)F)nc1Cc1c[nH]cn1`, the 50% effect level in the experiment listed under Mus musculus [1] (ED50) was put at a dose of 20.3 mg/kg. In experiment [2], this compound yielded a Ki of 320 nM.

In the case of `CCCc1nc(Cc2c[nH]cn2)c(CCC)s1`, the 50% effect level in the experiment listed under Mus musculus [1] (ED50) was put at a dose of 30 mg/kg. Further, the Ki in experiment [2] stood at 97 nM.

In turn, `Cc1nc(Cc2c[nH]cn2)sc1C` came in with an ED50 in the experiment listed under Mus musculus [1] of 1.7 mg/kg. This compound had a Ki in experiment [2] of 11 nM.

`Cc1nc(C)c(Cc2c[nH]cn2)s1` gave an ED50 in the experiment filed under Mus musculus [1] of 1 mg/kg. Further, the Ki in experiment [2] came to 8 nM.

`CCc1nc(Cc2c[nH]cn2)c(CC)s1` came in with an ED50 in the experiment filed under Mus musculus [1] of 1.8 mg/kg. This compound also registered a Ki in experiment [2] of 17 nM.

`CCc1nc(C(Cc2ccccc2)c2c[nH]cn2)c(CC)s1` (centres undefined): in the experiment filed under Mus musculus [1], the ED50 is above 30 mg/kg. In experiment [2], the Ki was determined as 37 nM.

`CCc1sc(-c2ccccc2)nc1Cc1c[nH]cn1` returned an ED50 in the experiment listed under Mus musculus [1] of 15 mg/kg. This compound also gave a Ki in experiment [2] of 13 nM.

`Cc1nc(C)c(C(C)c2c[nH]cn2)s1` (centres undefined) had an ED50 in the experiment listed under Mus musculus [1] above 30 mg/kg. The Ki in experiment [2] is given as 60 nM.

`CC(C)c1nc(Cc2c[nH]cn2)c(C(C)C)s1` displayed an ED50 in the experiment listed under Mus musculus [1] of 23.8 mg/kg. In experiment [2], the Ki turned out to be 285 nM.

For `Cc1cccc(C(C)c2c[nH]cn2)c1C` (single isomer, unassigned) [DEXMEDETOMIDINE], in the experiment filed under Mus musculus [3], the 50% effect level (ED50) was put at a dose of 0.09 mg/kg. Further, the Ki in experiment [2] stood at 0.015 nM.

`CCc1nc(Cc2[nH]cnc2C)c(CC)s1` [ENTRY 68 A] showed a Ki in experiment [2] of 53 nM.
